# Screening data: PubChem, Broad Institute
# The list is not random: actives were taken first. Their share in the collection is about 2%.
# CaV13 ICDI inh: Disruptors of the CACNA1D IQ motif to Ca2+-dependent inactivation inhibitor domain association, primary screening, Förster resonance energy transfer in intact living …; HEK cells, CFP/YFP FRET ICDI-IQ, plate reader, 10 min; percent FRET-ratio fall versus neutral wells; inhibition, % at 12.3 µM; 340,000 tested, 0.098% active; AID 743397;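 active = mean replicate inhibition of at least 30% and at least 1% of replicates passing that level; inconclusive = only one of the two criteria is met; inactive = neither criterion is met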
# Xi reactivation: reactivates the inactive X chromosome in mouse fibroblasts. XiGFP mouse fibroblasts, % GFP-positive cells imaging, 3 d; cells co-treated with 5-aza-dC sensitizer; scaled so ellipticine positive control = 100%. activation, % at 7.58 µM. 360,000 tested, 0.055% active;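 active = mean normalized replicate activation at least 10% and every replicate at or above 10%; inconclusive = only one of the two criteria met; inactive = mean below 10% and not all replicates reach 10%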
#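 Material: XiGFP fibroblasts, SV40-immortalized. Buffer or medium: DMEM plus 5-aza-dC sensitizer. Compound: single concentration per compound, delivered by pin transfer. Times: 3 days compound exposure. Controls: ellipticine 6 µM.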
# Casp6 inh: caspase-6 (human) enzyme inhibition; purified caspase-6, Z-VEID-R110 cleavage fluorescence; inhibition, % at 12.5 µM; 350,000 tested, 0.53% active; AID 686996;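 active = mean inhibition across replicates at least about 35%, with every replicate also reaching that limit, limit read from the data; inconclusive = only one of the two criteria met; inactive = neither criterion met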
# Target sequence (P55212 24-179 limits assumed): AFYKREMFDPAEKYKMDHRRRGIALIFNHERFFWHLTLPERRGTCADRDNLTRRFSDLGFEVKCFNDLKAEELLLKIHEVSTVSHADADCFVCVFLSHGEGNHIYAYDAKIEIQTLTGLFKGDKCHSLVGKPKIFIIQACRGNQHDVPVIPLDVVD
# Target sequence (P55212 194-293 limits assumed): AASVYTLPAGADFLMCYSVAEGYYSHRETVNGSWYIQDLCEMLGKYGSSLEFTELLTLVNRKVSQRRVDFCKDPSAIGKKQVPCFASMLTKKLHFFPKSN
# DENV2 CPE rescue: protects cells from dengue virus 2 cytopathic effect | DENV2-infected cells, cytopathic effect rescue, plate reader | CPE inhibition, % at 9.99 µM | 350,000 tested, 1.7% active; in the data active = CPE inhibition above about 20%, passing the limit was not always enough; inconclusive = no clear call, values can overlap the other calls; tested in BHK-21 cells
# FN deposit inh: fibronectin deposition inhibition. inhibition, % at 12.6 µM. AID 743247. AH1F fibroblasts, Alexa488-fibronectin deposition fluorescence, overnight. 350,000 tested, 0.086% active;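 active = mean inhibition across replicates of 30% or more, regardless of how many single replicates reach that level; inconclusive = mean under 30% yet at least half of replicates reach 30%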
#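 test system = AH1F fibroblasts assembling fluorescent fibronectin matrix | quantity = 10000 AH1F cells per well | buffer or medium = DMEM plus 2% serum, read in PBS | doses = single dose, pinned | incubation = 1 h cell attachment, overnight exposure to compound and label | detection = fluorescence at 485 nm excitation, 525 nm emission | read-out basis = inhibition from reduced deposited-fibronectin fluorescence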
# Hits are given with their value; . = inactive; ? = inconclusive; / = not tested or not shown.
SMILES,CaV13 ICDI inh,Xi reactivation,Casp6 inh,DENV2 CPE rescue,FN deposit inh
C[C@@H](C(=O)NCCc1ccccc1)N1C(=O)N2CCc3c([nH]c4ccccc34)[C@@]2(C)C1=O,/,/,.,37,/
CO[C@H]1CN(C)C(=O)c2ccc(NS(=O)(=O)c3ccc(C)cc3)cc2OC[C@H](C)N(C(=O)NC(C)C)C[C@H]1C,/,.,/,/,.
CC(=O)NCCC(=O)Nc1cc(S(=O)(=O)N2CCCCC2)ccc1N1CCCCC1,.,.,.,.,.
CC(C)NC(=O)C1(C)CCN1C(=O)c1ccc2c(c1)OCO2 (stereo not drawn),.,.,71,.,.
CC(C)CC#Cc1ccc2c(c1)O[C@H](CN(C)C(=O)c1cccc(F)c1)[C@@H](C)CN([C@@H](C)CO)S2(=O)=O,/,.,.,24.3,.
CCCC#Cc1cnc2c(c1)C(=O)N([C@H](C)CO)C[C@@H](C)[C@@H](CN(C)C(=O)CCN1CCCCC1)O2,/,.,.,.,.
CC(C)C#Cc1ccc([C@@H]2[C@H](CO)N3C(=O)CN(C(=O)Cc4cccnc4)C[C@@H]23)cc1,/,.,/,/,/
C[C@H]1CN([C@@H](C)CO)C(=O)c2cccc(NS(C)(=O)=O)c2O[C@@H]1CN(C)C,/,.,.,.,/
CCC(=O)N[C@H]1C=C[C@H](CC(=O)NCC2CC2)O[C@@H]1CO,/,.,.,.,.
CN(C)CCCNC(=O)C[C@@H]1CC[C@@H]2[C@H](COC[C@@H](O)CN2S(=O)(=O)c2ccc(F)cc2)O1,/,.,.,.,.
CNC[C@H]1Oc2c(NC(=O)c3ccncc3)cccc2C(=O)N([C@@H](C)CO)C[C@H]1C,/,.,.,38,.
O=S(=O)(Nc1ccc(O)c2ccccc12)c1cccs1,.,.,53,.,.
CC(=O)N1[C@H](CO)[C@H](c2ccc(C#CC3CCCCC3)cc2)[C@H]1CNCC(C)C,/,.,.,.,.
CCc1nnc(NC(=O)c2ccc(-c3ccccc3F)o2)s1,136.0,.,.,.,/
O=C1Nc2cccnc2N(C(=O)CCl)c2ccccc21,.,.,47,.,.
COc1ccc(NC(=S)NC(=O)/C=C/c2ccccc2)cc1,.,.,.,37.8,.
O=C(Cc1ccccc1)N1C[C@@H]2[C@H](c3ccccc31)[C@@H](CO)N2C(=O)C1CCCCC1,/,.,.,24,/
Cc1nc2cc(NC(=O)c3ccc([N+](=O)[O-])s3)ccc2s1,.,.,.,72.8,.
N#C[C@H]1[C@H](c2ccc(C#Cc3ccccc3F)cc2)[C@@H](CO)N1C(=O)C1CCOCC1,/,.,.,.,.
CCOC(=O)c1ccc(NC(=O)c2nc[nH]c2C(=O)NC[C@H](C)O)cc1,.,.,.,80,.
CC(=O)N1CCN(c2ccc(N)cc2)CC1,.,.,36,.,.
C=CC(=O)N1C/C(=C/c2ccc(F)cc2)C(=O)/C(=C\c2ccc(F)cc2)C1,.,.,78,.,.
CCC(=O)Nc1ccc2c(c1)OC[C@@H](C)N(C(C)=O)C[C@H](C)[C@H](OC)CN(C)C2=O,/,.,.,27,.
COc1ccc2c3c([nH]c2c1)[C@@H](CO)N(C(=O)c1ccc(F)cc1)CC31CN(C(=O)Nc2ccc(F)cc2)C1,/,.,/,/,/
CO[C@H]1CN(C)C(=O)c2cc(NC(C)=O)ccc2OC[C@@H](C)N(S(=O)(=O)c2cn(C)cn2)C[C@@H]1C,/,.,.,.,.
SMILES,CaV13 ICDI inh,Xi reactivation,Casp6 inh,DENV2 CPE rescue,FN deposit inh
Cc1ccc(NC(=O)CN(C)CC(=O)Nc2cccc(F)c2)cc1S(=O)(=O)N1CCCCCC1,.,.,.,.,.
C[C@H]1CN([C@@H](C)CO)C(=O)c2cc(NC(=O)CCCN(C)C)ccc2O[C@H]1CN(C)S(C)(=O)=O,/,.,.,.,/
Cc1cccc(C)c1NC(=S)NC1CCCCC1,.,.,.,68,.
O=C(OCC(=O)N1N=C(c2ccc(Cl)cc2)CC1c1ccco1)c1cncc(Br)c1 (stereo not drawn),.,.,41,/,.
Cc1ccccc1S(=O)(=O)N1CC[C@H]2[C@@H](CO)N(C)c3ccc(Br)cc3[C@H]21,/,.,/,143,.
CC(C)n1c(SCC(=O)Nc2nncs2)nnc1C1CC1,.,.,.,.,.
Cc1cc(C)c(S(=O)(=O)/N=C2\C=C(Nc3ccc(C(=O)O)cc3)C(=O)c3ccccc32)c(C)c1,.,.,.,.,.
COc1ccc(OC)c(C(c2c(C)[nH][nH]c2=O)c2c(C)[nH][nH]c2=O)c1,.,.,.,.,.
Cc1ccc(S(=O)(=O)NCC[C@@H]2CC[C@H](NC(=O)c3cnccn3)[C@@H](CO)O2)cc1,/,.,.,?,/
COc1ccc(NC(=O)N(C)C[C@@H]2Oc3ccc(NS(=O)(=O)c4ccc(OC)cc4)cc3CC(=O)N([C@H](C)CO)C[C@@H]2C)cc1,/,.,.,.,/
CNC[C@@H]1OCCCC[C@H](C)Oc2ccc(NS(=O)(=O)c3c(C)noc3C)cc2C(=O)N([C@@H](C)CO)C[C@H]1C,/,.,/,123,/
O=C(NC1CCCC1)C(c1ccco1)N1CCN(c2c(Cl)cncc2Cl)CC1 (stereo not drawn),.,.,.,24.2,.
O=S(=O)(c1cccs1)N1CCCCN2[C@H](C1)[C@H](c1ccc(Br)cc1)[C@@H]2CO,/,.,.,.,/
CCN(CC)CCNC(=O)c1ccc(NC(=O)Cc2ccc(OC)c(S(=O)(=O)N3CCOCC3)c2)cc1,.,.,.,40.3,.
CC[C@@H]1CC=CC[C@@H](C)Oc2ccccc2C(=O)N(C)[C@@H](C)C(=O)N1 (mixture of isomers),/,.,/,/,.
CC(=O)N1CCOc2ccc(S(=O)(=O)NCc3ccc(F)cc3)cc21,.,.,40,.,.
C/C=C/c1ccc([C@H]2[C@@H](CN(C)C(=O)CC)N(C(=O)NC(C)C)[C@H]2CO)cc1,/,.,.,27.2,/
C[C@@H]1CN([C@H](C)CO)C(=O)c2cc(C3=CCCC3)cnc2O[C@H]1CN(C)C(=O)CN(C)C,/,.,.,.,.
Oc1ccc(/C=N/N2CCCCC2)c(O)c1O,.,.,39,.,.
CCNC(=O)[C@@H]1[C@@H](CO)[C@@H]2Cn3c(ccc(C4=CCCCC4)c3=O)[C@H]1N2Cc1ccncc1,/,.,.,.,/
COc1ccc(NC(=O)Nc2ccc3c(c2)C(=O)N([C@H](C)CO)C[C@H](C)[C@H](CN(C)C(=O)Nc2ccc(C(F)(F)F)cc2)OCCCC[C@H](C)O3)cc1,/,.,.,48,/
CN(CC(=O)Nc1ccc(F)c(F)c1F)C(=O)CCc1nc2sc3c(c2c(=O)[nH]1)CCCC3,.,.,42,.,.
